assay: Inhibition of Escherichia coli methionine aminopeptidase 1
Method in brief: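 Coupled chromogenic assay at room temperature: 50 mM HEPES pH 7.5, 100 μM CoCl2, 400 μM Met-Pro-pNA substrate, 0.25–4.0 μM MetAP-1 enzyme, 10–25 μM proline aminopeptidase as coupling enzyme, varying inhibitor concentrations. pNA release read at 405 nm. Ki obtained by non-linear regression assuming a competitive steady-state model.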

`CN1C(=O)C(=Cc2ccc([N+](=O)[O-])cc2)C(=O)N(C)C1=O` and `CN1C(=O)C(=Cc2cccc([N+](=O)[O-])c2)C(=O)N(C)C1=O` cannot be ordered by Ki: greater than 100 µM for the first, greater than 100 µM for the second.

Going from `CN(C)c1ccc(/C=C/C=C2C(=O)NC(=S)NC2=O)cc1` to `CN(C)c1ccc(/C=C/C=C2C(=O)NC(=O)NC2=O)cc1`, the Ki falls from 17 µM to 0.05 µM (340-fold). The second binds more tightly here.

`CN1C(=O)C(=Cc2ccc(O)cc2)C(=O)N(C)C1=O` and `CN1C(=O)C(=Cc2ccc(F)cc2)C(=O)N(C)C1=O` cannot be ordered by Ki: greater than 100 µM for the first, greater than 100 µM for the second.

`O=C1NC(=S)NC(=O)C1=Cc1ccccc1` and `O=C1NC(=O)C(=Cc2ccccc2)C(=O)N1` cannot be ordered by Ki: greater than 100 µM for the first, 517 µM for the second.

Compared with `O=C1NC(=S)NC(=O)C1=Cc1cccc([N+](=O)[O-])c1`, `O=C1NC(=O)C(=Cc2cccc([N+](=O)[O-])c2)C(=O)N1` is lower in Ki: greater than 100 µM for the first, 29 µM for the second. The second binds more tightly here.

Compared with `COc1ccc(C=C2C(=O)NC(=S)NC2=O)cc1`, `COc1ccc(C=C2C(=O)NC(=O)NC2=O)cc1` is 3.5-fold lower in Ki: 87 µM for the first, 25 µM for the second. The second binds more tightly here.

Compared with `CN(C)c1ccc(C=C2C(=O)NC(=S)NC2=O)cc1`, `CN(C)c1ccc(C=C2C(=O)NC(=O)NC2=O)cc1` is lower in Ki: greater than 100 µM for the first, 13 µM for the second. The second binds more tightly here.

`O=C1NC(=S)NC(=O)C1=Cc1ccc(O)cc1` and `O=C1NC(=S)NC(=O)C1=Cc1ccc(F)cc1` cannot be ordered by Ki: greater than 100 µM for the first, greater than 100 µM for the second.

`CN1C(=O)C(=Cc2ccccc2)C(=O)N(C)C1=O` and `CN1C(=O)C(=C/C=C/c2ccccc2)C(=O)N(C)C1=O` cannot be ordered by Ki: greater than 100 µM for the first, greater than 100 µM for the second.

Going from `O=C1NC(=S)NC(=O)C1=C/C=C/c1ccccc1` to `O=C1NC(=O)C(=C/C=C/c2ccccc2)C(=O)N1`, the Ki falls from greater than 100 µM to 12 µM. The second binds more tightly here.

`O=C1NC(=S)NC(=O)C1=Cc1ccc([N+](=O)[O-])cc1` and `O=C1NC(=O)C(=Cc2ccc([N+](=O)[O-])cc2)C(=O)N1` cannot be ordered by Ki: greater than 100 µM for the first, 105 µM for the second.

`CN1C(=O)C(=C/C=C/c2ccc(N(C)C)cc2)C(=O)N(C)C1=O` and `CN1C(=O)C(=Cc2ccc(N(C)C)cc2)C(=O)N(C)C1=O` cannot be ordered by Ki: greater than 100 µM for the first, greater than 100 µM for the second.

`CN1C(=O)C(=Cc2ccc(C(=O)O)cc2)C(=O)N(C)C1=O` and `COc1ccc(C=C2C(=O)N(C)C(=O)N(C)C2=O)cc1` cannot be ordered by Ki: greater than 100 µM for the first, greater than 100 µM for the second.

First: O=C1NC(=O)C(=Cc2ccc(F)cc2)C(=O)N1
Second: O=C1NC(=O)C(=Cc2ccc(O)cc2)C(=O)N1
The Ki of the first is 22-fold higher: 89 µM for the first, 4 µM for the second.

`O=C1NC(=O)C(=Cc2ccc(C(=O)O)cc2)C(=O)N1` and `O=C1NC(=S)NC(=O)C1=Cc1ccc(C(=O)O)cc1` cannot be ordered by Ki: 335 µM for the first, greater than 100 µM for the second.

Reference: ChEMBL document CHEMBL1143905, “Synthesis of barbiturate-based methionine aminopeptidase-1 inhibitors” (Bioorg Med Chem Lett, 2008)
